These results are taken from BindingDB's records for doi:10.1016/j.bmcl.2009.08.036 (Glaxosmithkline, 2009).

One may read the EC50 as the midpoint of the concentration-response curve.

For the experiment, the target named is T1, Oxysterols receptor LXR-beta (Homo sapiens, UniProt P55055).
T1 sequence (P55055 whole entry): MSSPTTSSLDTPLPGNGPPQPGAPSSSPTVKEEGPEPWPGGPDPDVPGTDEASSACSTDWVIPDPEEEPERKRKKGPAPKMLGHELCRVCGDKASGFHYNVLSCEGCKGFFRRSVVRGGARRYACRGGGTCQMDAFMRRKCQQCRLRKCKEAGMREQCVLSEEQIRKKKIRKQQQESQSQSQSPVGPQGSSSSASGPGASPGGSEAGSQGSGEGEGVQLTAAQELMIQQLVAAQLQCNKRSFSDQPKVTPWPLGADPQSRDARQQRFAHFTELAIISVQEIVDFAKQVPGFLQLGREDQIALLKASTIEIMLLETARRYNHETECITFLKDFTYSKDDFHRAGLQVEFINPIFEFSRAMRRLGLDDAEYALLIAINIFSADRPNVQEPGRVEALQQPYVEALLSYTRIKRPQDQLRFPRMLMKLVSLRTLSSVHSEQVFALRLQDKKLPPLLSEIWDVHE
Put plainly: Agonist activity at human LXRbeta assessed as association of SRC1 to LXRbeta ligand binding domain by FRET based cell-free ligand sensing assay. In outline: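 Cell-free FRET ligand-sensing assay measuring ligand-dependent recruitment of a 24-amino-acid steroid receptor coactivator 1 (SRC1) fragment to the LXR ligand-binding domain. Percent efficacy is expressed against the maximal agonist response of the reference agonist. Values are means of at least two experiments, standard deviation ≤10%.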

Turning to `O=C(O)C1CCCc2c(OCCCN(Cc3cccc(C(F)(F)F)c3Cl)CC(c3ccccc3)c3ccccc3)cccc21` (racemic) [(+/-)-5-(3-((2-chloro-3-(trifluoromethyl)benzyl)(2,2-diphenylethyl)amino)propoxy)-1,2,3,4-tetrahydronaphthalene-1-carboxylic acid], the EC50 is 26 nM.
